Source: ChEMBL document CHEMBL3259708, “Thienoquinolines as novel disruptors of the PKCε/RACK2 protein-protein interaction” (J Med Chem, 2014)
Calls of active or inactive are those of the source. No cut-off for these calls is given here.

Legend:
[1] = target: T1, Protein kinase C epsilon type (Homo sapiens, UniProt Q02156); test: (§1) Inhibition of recombinant PKCepsilon (unknown origin)-MBP-tagged RACK2 interaction after 1 hr by ELISA-based assay relative to untreated control
T1 sequence (Q02156 whole entry): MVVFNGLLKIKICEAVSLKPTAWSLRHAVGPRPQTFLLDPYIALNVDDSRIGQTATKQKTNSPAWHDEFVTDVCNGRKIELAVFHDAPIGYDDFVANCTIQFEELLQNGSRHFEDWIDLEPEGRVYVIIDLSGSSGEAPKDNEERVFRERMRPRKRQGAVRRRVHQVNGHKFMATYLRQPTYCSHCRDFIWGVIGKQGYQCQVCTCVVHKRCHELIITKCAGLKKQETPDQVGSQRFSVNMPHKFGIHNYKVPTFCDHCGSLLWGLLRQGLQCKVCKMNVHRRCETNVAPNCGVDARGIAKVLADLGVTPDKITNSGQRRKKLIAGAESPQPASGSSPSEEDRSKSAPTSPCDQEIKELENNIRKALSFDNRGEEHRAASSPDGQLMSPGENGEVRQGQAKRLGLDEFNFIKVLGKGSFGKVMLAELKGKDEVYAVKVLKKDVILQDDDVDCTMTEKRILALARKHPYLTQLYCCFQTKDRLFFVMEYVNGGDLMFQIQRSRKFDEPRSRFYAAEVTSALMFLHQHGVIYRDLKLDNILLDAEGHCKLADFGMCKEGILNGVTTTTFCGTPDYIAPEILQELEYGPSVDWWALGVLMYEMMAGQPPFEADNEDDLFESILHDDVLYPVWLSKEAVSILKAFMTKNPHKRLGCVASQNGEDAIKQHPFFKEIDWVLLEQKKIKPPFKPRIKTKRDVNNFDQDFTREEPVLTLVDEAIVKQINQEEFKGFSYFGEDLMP
Outline: (§2)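 ELISA: plates coated with 100 ng recombinant PKCε in 20 mM Tris-HCl/100 mM NaCl pH 7.5 overnight at 4 °C, blocked with 3% BSA; PKCε activated 10 min at 30 °C with 60 μg/mL phosphatidylserine and 100 nM TPA; RACK2-MBP preincubated with agent 30 min, then 500 ng added for 1 h binding; anti-RACK2/HRP detection, ABTS at 420 nm; four experiments, quadruplicates, normalized to control; IC50 via CalcuSyn.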

[2] = target: T2, Protein kinase C epsilon type (Homo sapiens) (UniProt Q02156); test: as §1; parameters: residual binding, % of control: concentration or dose not given beside the values; conditions: for residual binding, % of control: values are per cent of control; outline: as §2
T2 sequence (whole entry): T1 sequence (Q02156 whole entry)

[3] = target: T2, Protein kinase C epsilon type (Homo sapiens); test: Inhibition of phosphorylated form of PKCepsilon translocation to cell membrane in human PC3 cells at 25 to 50 uM by densitometric analysis; assay type: cell-based; conditions: PC-3
Outline: (§3)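 PC-3 cells starved 16 h, agent 30 min, then 50 nM TPA 5 min; lysed and split into cytosolic and membrane fractions; Western blot for PKCε, PKCε pSer729 or PKCδ, with IGFI-βR (membrane) and GAPDH (cytosol) loading controls; densitometry of four independent experiments, normalized to control, t test.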

[4] = target: T2, Protein kinase C epsilon type (Homo sapiens); test: Inhibition of recombinant PKCepsilon (unknown origin)-MBP-tagged RACK2 interaction at 25 uM after 1 hr by ELISA-based assay relative to untreated control; values are per cent of control
HeLa [5] = test: Antiproliferative activity against human HeLa cells expressing luciferase gene up to 50 uM; assay type: cell-based
Outline: (§4)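 HeLa-HLR and PC-3 cells seeded ~10 000/well; agent added after 4 h at various concentrations for 72 h; growth read by SRB assay; mean ±SD of three independent experiments, triplicate samples each.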

[6] = target: T2, Protein kinase C epsilon type (Homo sapiens); test: (§5) Inhibition of PKCepsilon-induced phosphorylation of Elk1 in human HeLa cells after 4 hrs by luciferase reporter gene assay; assay type: cell-based
Outline: (§6)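 PathDetect HeLa-HLR Elk-1 trans-reporting cells (200 000/well, grown 24 h) starved 16 h in 0.5% FBS medium; agent 30 min, 50 nM TPA 5 min, washed, then 4 h in starvation medium with agent; luciferase read on 20 μg lysate protein; mean ±SD of three experiments normalized to control; IC50 by CalcuSyn.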

[7] = target: T1, Protein kinase C epsilon type; test: as §5; assay type: cell-based; outline: as §6
[8] = target: Serine/threonine-protein kinase pim-3 (Homo sapiens) (UniProt Q86V86); test: Inhibition of PIM3 (unknown origin) at 25 uM; values are per cent of control
[9] = target: T2, Protein kinase C epsilon type (Homo sapiens); test: Inhibition of recombinant PKCepsilon (unknown origin)-MBP-tagged RACK2 interaction at 10 uM after 1 hr by ELISA-based assay relative to untreated control; conditions: values are per cent of control; outline: as §2
[10] = target: Ribosomal protein S6 kinase alpha-3 (Homo sapiens) (UniProt P51812); test: Inhibition of RSK2 (unknown origin) at 25 uM; values are per cent of control
Ribosomal protein S6 kinase alpha-3 (Homo sapiens), sequence (P51812 whole entry): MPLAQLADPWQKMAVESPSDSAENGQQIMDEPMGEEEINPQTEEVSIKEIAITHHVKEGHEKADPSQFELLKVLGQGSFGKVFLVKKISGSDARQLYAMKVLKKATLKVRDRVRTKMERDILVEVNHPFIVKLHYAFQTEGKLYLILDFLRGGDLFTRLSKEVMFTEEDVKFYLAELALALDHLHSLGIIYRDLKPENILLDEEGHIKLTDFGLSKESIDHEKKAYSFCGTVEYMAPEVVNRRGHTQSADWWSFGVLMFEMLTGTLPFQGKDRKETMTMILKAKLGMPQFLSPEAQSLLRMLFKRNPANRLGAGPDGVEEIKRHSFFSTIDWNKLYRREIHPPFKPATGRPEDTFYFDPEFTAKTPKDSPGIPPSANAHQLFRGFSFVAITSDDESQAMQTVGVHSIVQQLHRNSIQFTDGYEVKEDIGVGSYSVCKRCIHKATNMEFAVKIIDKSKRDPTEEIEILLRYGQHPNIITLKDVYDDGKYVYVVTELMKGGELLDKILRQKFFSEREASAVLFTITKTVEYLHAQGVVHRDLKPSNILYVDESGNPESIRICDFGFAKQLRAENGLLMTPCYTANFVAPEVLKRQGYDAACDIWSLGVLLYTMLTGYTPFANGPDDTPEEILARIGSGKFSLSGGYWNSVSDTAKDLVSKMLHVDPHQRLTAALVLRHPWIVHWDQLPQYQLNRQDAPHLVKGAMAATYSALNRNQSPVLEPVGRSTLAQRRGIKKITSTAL

[11] = target: T2, Protein kinase C epsilon type (Homo sapiens); test: Inhibition of PKCepsilon-induced phosphorylation of MARCKS in human HeLa cells at 50 uM by SDS-PAGE analysis; assay type: cell-based
Outline: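 HeLa cells serum-starved 16 h, treated with 50 μM agent for 30 min with 100 nM TPA for the last 10 min; 150 μg lysate protein on SDS 8–16% gels, blotted for MARCKS pSer152/156 with tubulin loading control; densitometry of three independent experiments.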

HeLa [12] = test: Antimigratory activity against human HeLa cells expressing doxycycline-inducible PKCepsilon at 25 uM after 24 hrs by scratch migration assay; assay type: functional, cell-based
Outline: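 HeLa cells carrying doxycycline-inducible constitutively active PKCε grown to log phase; ~1 mm scratch made in monolayer with pipet tip, washed with PBS, then given 2 μg/mL doxycycline plus 25 μM test agent for 24 h; controls untreated or doxycycline plus DMSO; gap closure viewed by microscope.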

[13] = target: Mitogen-activated protein kinase 3 (Homo sapiens) (UniProt P27361); test: Inhibition of ERK1 (unknown origin) at 25 uM; values are per cent of control
Mitogen-activated protein kinase 3 (Homo sapiens), sequence (P27361 whole entry): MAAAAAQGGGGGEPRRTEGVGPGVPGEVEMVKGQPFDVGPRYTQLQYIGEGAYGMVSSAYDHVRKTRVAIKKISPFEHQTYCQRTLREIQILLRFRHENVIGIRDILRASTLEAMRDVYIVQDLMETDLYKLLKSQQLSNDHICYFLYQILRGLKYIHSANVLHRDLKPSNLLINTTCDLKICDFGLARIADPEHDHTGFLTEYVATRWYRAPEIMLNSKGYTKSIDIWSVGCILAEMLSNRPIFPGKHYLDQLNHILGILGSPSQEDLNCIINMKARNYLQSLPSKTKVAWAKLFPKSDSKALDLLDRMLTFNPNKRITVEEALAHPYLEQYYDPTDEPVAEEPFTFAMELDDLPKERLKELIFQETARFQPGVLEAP

[14] = target: Protein kinase C beta type (Homo sapiens) (UniProt P05771); test: Inhibition of recombinant GST-tagged PKCbeta2 (unknown origin)-His-tagged RACK1 interaction after 1 hr by ELISA-based assay relative to untreated control
Protein kinase C beta type (Homo sapiens), sequence (P05771 2-671 limits assumed): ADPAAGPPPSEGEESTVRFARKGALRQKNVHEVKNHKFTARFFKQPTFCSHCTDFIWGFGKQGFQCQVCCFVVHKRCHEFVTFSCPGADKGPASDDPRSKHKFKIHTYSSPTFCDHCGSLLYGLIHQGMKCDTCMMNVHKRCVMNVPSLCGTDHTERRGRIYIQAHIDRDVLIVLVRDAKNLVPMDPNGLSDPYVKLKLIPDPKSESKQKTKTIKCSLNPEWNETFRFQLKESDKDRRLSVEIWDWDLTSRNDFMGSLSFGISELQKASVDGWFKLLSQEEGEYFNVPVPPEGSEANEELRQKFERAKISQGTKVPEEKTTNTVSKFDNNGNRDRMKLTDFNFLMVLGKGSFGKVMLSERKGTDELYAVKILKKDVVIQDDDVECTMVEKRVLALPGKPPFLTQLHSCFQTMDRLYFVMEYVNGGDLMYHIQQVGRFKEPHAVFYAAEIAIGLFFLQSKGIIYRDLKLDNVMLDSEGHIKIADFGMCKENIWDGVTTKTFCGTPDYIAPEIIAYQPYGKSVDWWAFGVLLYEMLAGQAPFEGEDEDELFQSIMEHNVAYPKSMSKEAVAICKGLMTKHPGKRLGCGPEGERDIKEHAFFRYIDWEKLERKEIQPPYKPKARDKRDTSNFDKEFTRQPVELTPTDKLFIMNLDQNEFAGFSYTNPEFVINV
Outline: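 ELISA: 200 ng His-tagged RACK1 coated overnight at 4 °C; agent added 30 min at room temperature; 500 ng GST-PKCβII activated with CaCl2, phosphatidylserine and TPA for 10 min, then bound 1 h; detected with anti-GST and HRP secondary, ABTS colour at 420 nm.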

HeLa [15] = test: Antiinvasive activity against human HeLa cells expressing doxycycline-inducible PKCepsilon at 25 uM after 24 hrs; assay type: functional, cell-based
Outline: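 Invasion of HeLa cells carrying doxycycline-inducible constitutively active PKCε, PKCε expression induced with doxycycline, through reconstituted basement membrane matrix using a commercial invasion kit per manufacturer; mean of three experiments, normalized to control (100%), t test.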

[16] = target: Protein kinase C beta type (Homo sapiens) (UniProt P05771); test: Inhibition of PKCbeta1 (unknown origin) at 50 uM
[17] = target: Protein kinase C eta type (Homo sapiens) (UniProt P24723); test: Inhibition of PKCeta (unknown origin) at 50 uM
Protein kinase C eta type (Homo sapiens), sequence (P24723 whole entry): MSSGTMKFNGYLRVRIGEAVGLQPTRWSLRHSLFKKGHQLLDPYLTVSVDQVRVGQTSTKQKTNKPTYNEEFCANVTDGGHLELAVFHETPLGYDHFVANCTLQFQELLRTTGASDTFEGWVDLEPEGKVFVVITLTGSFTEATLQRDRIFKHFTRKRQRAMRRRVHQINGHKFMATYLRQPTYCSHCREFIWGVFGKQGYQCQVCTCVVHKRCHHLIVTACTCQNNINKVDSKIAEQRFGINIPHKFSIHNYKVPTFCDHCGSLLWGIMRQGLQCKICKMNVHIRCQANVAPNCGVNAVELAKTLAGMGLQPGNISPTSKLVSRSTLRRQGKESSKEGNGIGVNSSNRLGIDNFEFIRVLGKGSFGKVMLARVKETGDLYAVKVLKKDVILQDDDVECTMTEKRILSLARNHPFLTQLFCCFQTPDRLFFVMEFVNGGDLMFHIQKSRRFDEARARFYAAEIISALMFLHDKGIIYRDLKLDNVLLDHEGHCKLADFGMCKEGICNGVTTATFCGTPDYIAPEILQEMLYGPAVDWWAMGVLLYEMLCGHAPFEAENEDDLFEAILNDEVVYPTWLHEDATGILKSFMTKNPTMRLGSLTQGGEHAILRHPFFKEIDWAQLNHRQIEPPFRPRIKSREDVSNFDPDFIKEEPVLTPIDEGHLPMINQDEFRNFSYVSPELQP

Gallus gallus = species on record: Gallus gallus; test: Antiangiogenic activity in chicken egg assessed as inhibition of VEGF-induced angiogenesis at 10 ng after 5 days by microscopic analysis; assay type: functional
Outline: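 Hen eggs incubated 3 days at 37 °C, opened, incubated 7 more days; VEGF and test agent added on day 10; after 5 further days, vessel formation inspected by microscope.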

[18] = target: T3, NUAK family SNF1-like kinase 1 (Homo sapiens) (UniProt O60285); test: Inhibition of NUAK1 (unknown origin) at 25 uM; values are per cent of control
T3 sequence (whole entry): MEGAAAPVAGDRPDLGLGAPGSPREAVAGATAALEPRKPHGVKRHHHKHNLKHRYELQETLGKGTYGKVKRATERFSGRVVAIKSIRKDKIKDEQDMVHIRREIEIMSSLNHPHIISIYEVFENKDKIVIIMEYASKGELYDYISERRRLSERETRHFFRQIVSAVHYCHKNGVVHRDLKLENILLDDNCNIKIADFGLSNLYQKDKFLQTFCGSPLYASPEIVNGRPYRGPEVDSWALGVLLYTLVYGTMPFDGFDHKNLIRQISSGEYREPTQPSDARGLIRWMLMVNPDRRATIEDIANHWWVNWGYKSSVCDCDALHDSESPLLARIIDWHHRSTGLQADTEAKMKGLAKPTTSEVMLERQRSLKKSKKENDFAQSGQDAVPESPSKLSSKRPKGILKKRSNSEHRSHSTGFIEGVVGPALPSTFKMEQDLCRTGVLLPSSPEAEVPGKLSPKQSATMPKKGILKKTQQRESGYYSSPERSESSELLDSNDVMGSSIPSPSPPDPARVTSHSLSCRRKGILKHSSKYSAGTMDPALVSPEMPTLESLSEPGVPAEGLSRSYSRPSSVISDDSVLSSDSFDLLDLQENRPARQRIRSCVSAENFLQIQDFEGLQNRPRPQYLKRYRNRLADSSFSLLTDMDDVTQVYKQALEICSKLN

PC-3 = test: Antiproliferative activity against human PC3 cells expressing luciferase gene up to 50 uM; assay type: cell-based; outline: as §4
[19] = target: Protein kinase C alpha type (Homo sapiens) (UniProt P17252); test: Inhibition of PKCalpha (unknown origin) at 50 uM
[20] = target: T2, Protein kinase C epsilon type (Homo sapiens); test: Inhibition of TPA-induced PKCepsilon translocation to cell membrane in human PC3 cells at 50 uM by immunofluorescence analysis; assay type: cell-based; conditions: PC-3
Outline: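 PC-3 cells on poly-L-lysine coverslips treated with agent 30 min then 100 nM TPA 5 min; fixed in 4% paraformaldehyde/4% sucrose, permeabilized, stained for PKCε with fluorescent secondary, imaged by microscopy; three independent experiments.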

[21] = target: Protein kinase C delta type (Homo sapiens) (UniProt Q05655); test: Inhibition of PKCdelta translocation to cell membrane in human PC3 cells at 25 to 50 uM by densitometric analysis; assay type: cell-based; conditions: PC-3; outline: as §3
Protein kinase C delta type (Homo sapiens), sequence (Q05655 whole entry, looked up): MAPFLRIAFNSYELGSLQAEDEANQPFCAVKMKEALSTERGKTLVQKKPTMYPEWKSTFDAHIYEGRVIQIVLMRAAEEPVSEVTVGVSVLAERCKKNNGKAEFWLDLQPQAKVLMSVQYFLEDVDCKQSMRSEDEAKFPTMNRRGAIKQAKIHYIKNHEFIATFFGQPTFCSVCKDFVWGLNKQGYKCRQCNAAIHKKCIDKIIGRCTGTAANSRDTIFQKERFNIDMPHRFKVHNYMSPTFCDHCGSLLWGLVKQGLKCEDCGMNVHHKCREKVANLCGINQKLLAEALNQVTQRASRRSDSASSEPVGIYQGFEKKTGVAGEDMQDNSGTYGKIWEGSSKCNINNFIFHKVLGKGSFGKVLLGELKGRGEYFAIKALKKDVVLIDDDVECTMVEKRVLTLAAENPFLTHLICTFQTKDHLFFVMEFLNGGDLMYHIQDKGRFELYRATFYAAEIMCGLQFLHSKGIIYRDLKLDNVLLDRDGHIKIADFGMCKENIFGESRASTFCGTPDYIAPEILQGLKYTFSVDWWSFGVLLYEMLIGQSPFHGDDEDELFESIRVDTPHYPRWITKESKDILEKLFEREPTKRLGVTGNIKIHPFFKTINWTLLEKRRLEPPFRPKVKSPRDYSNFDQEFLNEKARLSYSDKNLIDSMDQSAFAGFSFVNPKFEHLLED

[22] = target: T2, Protein kinase C epsilon type (Homo sapiens); test: Inhibition of TPA-induced PKCepsilon Ser729 phosphorylation in human PC3 cell membrane at 25 to 50 uM by densitometric analysis; assay type: cell-based; conditions: PC-3; outline: as §3
[23] = target: Tyrosine-protein kinase BTK (Homo sapiens) (UniProt Q06187); test: Inhibition of BTK (unknown origin) at 25 uM; values are per cent of control
Tyrosine-protein kinase BTK (Homo sapiens), sequence (Q06187 whole entry): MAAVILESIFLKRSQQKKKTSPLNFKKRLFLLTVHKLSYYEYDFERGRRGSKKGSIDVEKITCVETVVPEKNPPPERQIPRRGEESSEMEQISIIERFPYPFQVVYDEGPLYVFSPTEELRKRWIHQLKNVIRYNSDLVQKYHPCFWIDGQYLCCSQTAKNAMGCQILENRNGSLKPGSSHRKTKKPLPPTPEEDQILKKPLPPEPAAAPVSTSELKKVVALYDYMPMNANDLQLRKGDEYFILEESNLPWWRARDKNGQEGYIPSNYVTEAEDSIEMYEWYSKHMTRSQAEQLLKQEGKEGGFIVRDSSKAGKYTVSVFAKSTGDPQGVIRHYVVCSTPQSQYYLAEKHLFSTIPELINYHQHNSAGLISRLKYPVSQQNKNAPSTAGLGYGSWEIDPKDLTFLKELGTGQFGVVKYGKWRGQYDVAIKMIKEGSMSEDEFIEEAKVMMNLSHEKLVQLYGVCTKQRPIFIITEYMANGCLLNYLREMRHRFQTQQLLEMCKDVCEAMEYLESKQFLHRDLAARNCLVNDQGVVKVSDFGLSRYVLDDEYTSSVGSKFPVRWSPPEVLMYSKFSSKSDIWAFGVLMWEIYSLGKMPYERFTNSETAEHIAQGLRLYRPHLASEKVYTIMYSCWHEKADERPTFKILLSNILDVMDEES

[24] = target: T2, Protein kinase C epsilon type (Homo sapiens); test: Inhibition of PKCepsilon translocation to cell membrane in human PC3 cells at 25 to 50 uM by densitometric analysis; assay type: cell-based; conditions: PC-3; outline: as §3

H-EAVSLKPTRRRRRRR-OH
IC50 [1]: 1.02 µM

COC(=O)c1cccc(NC(=O)c2sc3nc4cc5c(cc4cc3c2N)OCO5)c1
residual binding, % of control [2]: 30.8%

CCOC(=O)c1cccc(NC(=O)c2sc3nc4ccc(OC)cc4cc3c2N)c1
residual binding, % of control [2]: 29.6%

CC(=O)c1cccc(NC(=O)c2sc3nc4cc5c(cc4cc3c2N)OCO5)c1
residual binding, % of control [2]: 58.9%

CC(=O)c1ccc(NC(=O)c2sc3nc4cc5c(cc4cc3c2N)OCCO5)cc1
residual binding, % of control [2]: 22.8%

CC(=O)c1cccc(NC(=O)c2sc3nc4cc5c(cc4cc3c2N)OCCO5)c1
inhibition [3]: Active
residual activity [4]: 13.3%
Activity (HeLa [5]): Non-toxic
inhibition [6]: Dose-dependent effect
IC50 [7]: 11.2 µM
residual activity [8]: 46%
residual binding, % of control [9]: 23.6%
residual activity [10]: 27%
inhibition [11]: Active
inhibition (HeLa [12]): Active
residual activity [13]: 55%
inhibition [14]: inactive
inhibition (HeLa [15]): Active
inhibition [16]: 80%
inhibition [17]: 80%
inhibition (Gallus gallus): Active
residual activity [18]: 49%
Activity (PC-3): Non-toxic
inhibition [19]: 80%
inhibition [2]: Dose-dependent effect
IC50 [1]: 5.9 µM
inhibition [20]: Active
inhibition [21]: inactive
inhibition [22]: inactive
residual activity [23]: 42%
inhibition [24]: Active

O=C1NC(=O)N(Cc2ccccc2)C(=O)/C1=C\c1ccc2c(c1)OCO2
IC50 [1]: 28.5 µM

C/C(=N\OCC(=O)O)c1cccc(NC(=O)c2sc3nc4cc5c(cc4cc3c2N)OCCO5)c1
residual binding, % of control [2]: 59.3%

COc1ccc(NC(=O)c2sc3nc4ccccc4cc3c2N)cc1
residual binding, % of control [2]: 42.7%

CCOc1ccc2nc3sc(C(=O)Nc4ccc(F)cc4)c(N)c3cc2c1
residual binding, % of control [2]: 60.5%

COc1ccc2nc3sc(C(=O)Nc4ccc(N5CCOCC5)cc4)c(N)c3cc2c1
residual binding, % of control [2]: 32.9%

Nc1c(C(=O)Nc2cccc(Cl)c2)sc2nc3cc4c(cc3cc12)OCCO4
residual binding, % of control [2]: 58%
